Insulin prom act – activators of insulin promoter-driven GFP, primary screen, imaging, TRM-6 cells, eGFP reporter, cell count. plate-scaled: unstimulated 0, stimulated control 100. activation, % at 2 µM. 0.81% of 130,000 active. AID 1296, 2008;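 active = activation at 2 µM above a set limit, confirmed on inspection of the cell images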;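 also: share of cells whose green reporter signal exceeds an intensity cutoff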
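System – human fetal islet-derived TRM-6 cells with tamoxifen-inducible insulin promoter–eGFP reporter · Amount – 1,000 cells per well · Schedule – overnight tamoxifen, then two-day compound incubation at 37 °C · Detection – high-content imaging of fixed cells with Hoechst nuclear stain · Read-out – percent cells above green-intensity threshold, converted to percent activation versus plate controls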
An asterisk follows results filed as active; [ ] = another dose, or the depositor's remark. This is one part of a sample in which hits are shown more often than they occur.

Screening CCCC(=O)Nc1ccc(Cl)c(NC(=O)C(C)(C)C)c1 returned Insulin prom act 790*.
Cc1ccccc1NC(=S)N(CCc1c(C)[nH]c2ccc(F)cc12)Cc1cccnc1 was read as Insulin prom act 0.
For CN(C)S(=O)(=O)c1ccc(C(=O)OCCn2cnc3c2c(=O)n(C)c(=O)n3C)cc1 the results were Insulin prom act 7.
Screening Cc1ccc(C)c(NC(=O)CN(C)C(=O)COc2ncnc3sccc23)c1 returned Insulin prom act 3.
For CC(C)c1ccc(NC(=O)C(c2ccccc2)N2CCC3(CC2)OCCO3)cc1 (stereo not drawn) the results were Insulin prom act 3.
O=C(/C=C/c1ccc(OC2CSC2)cc1)c1ccc(Cl)cc1 was read as Insulin prom act 4.
Screening COc1ccc(-c2nc(CS(=O)CC(=O)NCCCN3CC(C)CC(C)C3)c(C)o2)cc1OC (stereo not drawn) returned Insulin prom act -7.
Screening CCc1ccc(OCc2nnc(NC(=O)c3cccs3)s2)cc1 returned Insulin prom act 8.
`COc1ccc(N2C(=O)CC(N3CCOCC3)C2=O)cc1` (stereo not drawn) gave Insulin prom act 0.
O=C(CCCC(=O)NCC1CCCO1)NCC1CCCO1 (stereo not drawn) was read as Insulin prom act 256*.
For Cc1ccc(SCCC(=O)NCCSCc2ccccc2C)cc1 the results were Insulin prom act 7.
Screening CCN(CC)c1ccc2c(c1)oc(=O)c1c(Cl)cc(=O)oc12 returned Insulin prom act 219.
CSc1ccc(S(=O)(=O)NCCSc2ccccn2)cc1 was read as Insulin prom act 30.
`CCOC(=O)CNC(=O)CSc1nnc(-c2ccccc2)n1Cc1ccco1` gave Insulin prom act -6.
CC(OC(=O)CCc1nc2ccccc2[nH]c1=O)c1ccccc1 (stereo not drawn) was read as Insulin prom act 471*.
Screening CC(C)(C)NC(=O)C(c1ccccn1)N(C(=O)C1CSC(=O)C1)c1ccccc1F (stereo not drawn) returned Insulin prom act 0.
`CCOC(=O)c1cnc(SCc2ccc(C(C)(C)C)cc2)nc1N` gave Insulin prom act 514*.
Cc1ccc(C2=NN(CC(=O)NCc3ccccn3)C(=O)CC2)cc1 was read as Insulin prom act 5.
CCOC(=O)c1cccc(NC(=O)CSc2nnc(CNc3ccc(C)cc3)n2CC)c1 was read as Insulin prom act 0.
`CCN1/C(=C/c2ccc3cccc(C)c3[n+]2CC)Sc2ccccc21` gave Insulin prom act 233*.
For CCOC(=O)/C=c1\s/c(=C\c2c(OCC)ccc3ccccc23)c(=O)n1CC(=O)NCC1CCCO1 (stereo not drawn) the results were Insulin prom act 185.
`O=C(CNS(=O)(=O)c1ccc(C(=O)N2CCCCC2)cc1)N1CCCCC1` gave Insulin prom act 4.
C=CCn1c(N)cc(=O)nc1SCC(=O)NC(C)c1ccccc1 (stereo not drawn) was read as Insulin prom act 131.
Screening COc1cccc(/C=N/NC(=O)CN2CC(c3ccccc3)CC2=O)c1O (stereo not drawn) returned Insulin prom act -8.
Screening COc1ccc(OC)c(N2Cc3cc(C)c(C)cc3C2)c1 returned Insulin prom act 5.
`CCOC(=O)c1cccc(NC(=O)c2cccnc2)c1` gave Insulin prom act 9.
`Cc1ccccc1CN1C(=O)CSc2ccc(C(=O)N3CCOCC3)cc21` gave Insulin prom act 8.
`O=C(NCCO)/C(=C/c1cccc([N+](=O)[O-])c1)NC(=O)c1ccco1` gave Insulin prom act -5.
Screening COCCN(C(=O)C(C)C)c1nnc(-c2cccc(C)c2)s1 returned Insulin prom act -7.
COc1ccc(NC(=O)CC2C(=O)N(c3ccc(OC)cc3)C(=O)N2CCc2cccs2)cc1 (stereo not drawn) was read as Insulin prom act 6.
`Cc1ccc(Cn2nnnc2CN2CCC(O)(c3ccc(F)cc3)CC2)cc1` gave Insulin prom act 0.
Screening O=C(O)CC12CC3CC(C1)CC(n1ncc(NCc4ccc5c(c4)OCO5)c(Cl)c1=O)(C3)C2 returned Insulin prom act 7.
C=CCc1ccc(OCCCCN2CC(C)CC(C)C2)c(OC)c1 (stereo not drawn) was read as Insulin prom act -8.
CC(C)Cn1c(NCCO)nc2ccccc21 was read as Insulin prom act -3.
COc1ccccc1CC(=O)Nc1cccc2c1CCCC2 was read as Insulin prom act 8.
`Cc1cccc(-n2c(N)cc(=O)nc2SCC(=O)Nc2nnc(C)s2)c1` gave Insulin prom act -10.
`COCc1ccc(CN2CCc3c([nH]c4ccccc34)C2C(C)(C)C)o1` (stereo not drawn) gave Insulin prom act 231*.
Cc1ccc(Nc2nnc(SCC(=O)NCc3ccco3)s2)cc1 was read as Insulin prom act 2.
`Cn1c(CCc2ccccc2)nnc1SCC(=O)N1CCOCC1` gave Insulin prom act 322.
Cc1[nH]c(=O)[nH]c(=O)c1S(=O)(=O)N1CCC(C(=O)N2CCN(Cc3ccccc3)CC2)CC1 was read as Insulin prom act 6.
`CC1(c2ccc([N+](=O)[O-])c(CS(=O)(=O)c3ccccc3)c2)OCCO1` gave Insulin prom act 627*.
Screening CCOC(=O)/C(=C/C=C1\Sc2cc(OCC)c(OCC)cc2N1CC)C(C)=O returned Insulin prom act 669*[fluoresces].
COc1ccc(S(=O)(=O)N2CC3CCCN3c3ccc(C(F)(F)F)cc32)cc1 (stereo not drawn) was read as Insulin prom act 4.
COc1ccc(S(=O)(=O)N(C)CC(=O)N2CCOCC2)cc1 was read as Insulin prom act -7.
Screening CCOC(=O)c1cccc(NC(=O)CSc2nnc(-c3cccnc3)n2CC)c1 returned Insulin prom act 81*.
CCOc1ccc(C(=O)Nc2cc(NC(=O)c3ccc(OCC)c(Cl)c3)cc(C(=O)O)c2)cc1Cl was read as Insulin prom act -6.
For COC(=O)c1ccc(CSc2nc3c(cnn3-c3ccccc3)c(=O)[nH]2)o1 the results were Insulin prom act 0.
COC(=O)c1[nH]c2ccc(C)cc2c1NC(=O)CN1CCCc2ccccc21 was read as Insulin prom act 166.
For COC(=O)c1sc(N)c(C(=O)OC)c1COC(=O)CNS(=O)(=O)c1ccc(C)c(C)c1 the results were Insulin prom act 165.
Screening Cc1ccc(NC(=O)c2cc(=O)c3ccccc3o2)cc1 returned Insulin prom act -6.
`Cc1c(OCc2nn[nH]n2)ccc2c3c(c(=O)oc12)CCCC3` gave Insulin prom act 108.
For CC1CCN(C(=O)C2CCN(CC(C)c3ccccc3)CC2)CC1 (stereo not drawn) the results were Insulin prom act 368.
For CCOC(=O)/C(C#N)=C\c1ccc(CC)s1 the results were Insulin prom act 3.
For CC(=O)c1c(C)[nH]c(C(=O)CN2C(=O)NC(C)(c3ccc(C)cc3)C2=O)c1C (stereo not drawn) the results were Insulin prom act 0.
Screening Cc1cc(C)n(C2CC(=O)N(c3ccccc3)C2=O)n1 (stereo not drawn) returned Insulin prom act 8.
For Cc1nn(C)c(C)c1/C=N/N=C1\CCC2C3CCc4cc(O)ccc4C3CCC12C (stereo not drawn) the results were Insulin prom act 91*.
For COc1ccc(-c2cnc(SCC(=O)Nc3ccc4c(c3)OCO4)n2Cc2ccco2)cc1 the results were Insulin prom act -6.
